In one test the target is T1, SET7/9 (Homo sapiens, UniProt Q8WTS6).
T1 sequence (Q8WTS6 1-366): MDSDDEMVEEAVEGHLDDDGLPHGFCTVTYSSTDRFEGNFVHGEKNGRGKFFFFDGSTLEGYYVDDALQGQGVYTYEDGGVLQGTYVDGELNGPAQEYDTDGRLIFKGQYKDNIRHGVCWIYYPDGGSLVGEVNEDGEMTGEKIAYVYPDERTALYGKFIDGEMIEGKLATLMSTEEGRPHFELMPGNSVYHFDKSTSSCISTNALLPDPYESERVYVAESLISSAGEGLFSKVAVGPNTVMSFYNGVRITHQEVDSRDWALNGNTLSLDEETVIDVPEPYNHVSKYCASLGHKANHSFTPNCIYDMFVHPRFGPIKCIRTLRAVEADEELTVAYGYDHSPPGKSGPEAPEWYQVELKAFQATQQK
As to the kind of experiment: Radioactive methyltransferase assay, SET7/9. The test is classed as biochemical. As to conditions: 10 μM compound. An outline of the steps:
(§1)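 The selectivity screen covered 21 protein methyltransferases in radioisotope-based MT HotSpot methyltransferase assays run by a contract laboratory. Test compound was at 10 μM. Each assay was run in duplicate and reported as mean ± SD of the two replicates.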

In the next test the test system is G9a mRNA. Nature of the test: RT-qPCR of G9a mRNA in H1299 cells. Format: cell-based. As to conditions: 3 μM, 24 h, normalized to DMSO. An outline of the steps: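 H1299 cells were treated with DMSO or test compound at 3 μM for 24 h. Total RNA was extracted and reverse-transcribed to cDNA. qPCR used gene-specific primers for G9a and GLP, and a GAPDH primer set was included.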
A general note: Real-time PCR tracks product formation cycle by cycle.

The target of test [1] is T2, GLP (Homo sapiens, UniProt Q9H9B1).
T2 sequence (Q9H9B1 1-1298): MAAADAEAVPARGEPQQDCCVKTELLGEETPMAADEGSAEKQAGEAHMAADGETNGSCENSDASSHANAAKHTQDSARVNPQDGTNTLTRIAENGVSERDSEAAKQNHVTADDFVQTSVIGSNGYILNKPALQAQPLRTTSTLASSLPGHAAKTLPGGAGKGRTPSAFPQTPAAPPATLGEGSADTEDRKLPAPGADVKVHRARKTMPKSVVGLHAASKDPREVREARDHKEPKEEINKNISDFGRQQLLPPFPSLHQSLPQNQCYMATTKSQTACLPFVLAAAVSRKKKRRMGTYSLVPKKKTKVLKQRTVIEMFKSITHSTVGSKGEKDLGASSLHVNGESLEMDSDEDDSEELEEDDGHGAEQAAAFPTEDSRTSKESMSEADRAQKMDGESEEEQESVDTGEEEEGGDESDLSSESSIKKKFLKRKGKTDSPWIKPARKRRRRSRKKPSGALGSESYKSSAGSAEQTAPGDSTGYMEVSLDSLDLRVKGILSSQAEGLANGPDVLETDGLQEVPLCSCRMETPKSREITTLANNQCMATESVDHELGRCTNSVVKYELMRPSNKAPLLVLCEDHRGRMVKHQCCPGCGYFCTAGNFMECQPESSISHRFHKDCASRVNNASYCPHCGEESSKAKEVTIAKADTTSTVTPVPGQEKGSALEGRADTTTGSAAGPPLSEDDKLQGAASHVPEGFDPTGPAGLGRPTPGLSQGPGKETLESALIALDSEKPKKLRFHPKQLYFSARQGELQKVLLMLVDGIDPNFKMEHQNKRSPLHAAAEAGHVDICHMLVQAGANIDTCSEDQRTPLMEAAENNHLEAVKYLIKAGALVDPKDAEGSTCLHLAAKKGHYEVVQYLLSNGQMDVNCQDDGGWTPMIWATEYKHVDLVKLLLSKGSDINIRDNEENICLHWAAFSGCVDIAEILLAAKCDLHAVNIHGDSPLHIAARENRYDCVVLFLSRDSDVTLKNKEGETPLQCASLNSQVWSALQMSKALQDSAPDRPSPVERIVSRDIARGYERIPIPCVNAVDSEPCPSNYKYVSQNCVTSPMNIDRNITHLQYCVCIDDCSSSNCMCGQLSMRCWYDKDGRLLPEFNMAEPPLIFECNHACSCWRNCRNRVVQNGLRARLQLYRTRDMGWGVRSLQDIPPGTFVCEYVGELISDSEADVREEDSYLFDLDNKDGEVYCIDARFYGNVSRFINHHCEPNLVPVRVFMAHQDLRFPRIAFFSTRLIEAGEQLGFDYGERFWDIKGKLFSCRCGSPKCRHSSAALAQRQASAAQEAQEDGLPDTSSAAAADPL
Nature of the test: GLP radioactive methyltransferase assay. Format: biochemical. The note with it: indicated concentrations, duplicate (Figure 4C). An outline of the steps: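 Enzyme activity was measured with a radioisotope-based MT HotSpot methyltransferase assay run by a contract laboratory. Test compounds were run at the indicated concentrations, in duplicate. Data are mean ± SD of the two duplicate experiments.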

Test [2] relates to panel of 21 protein methyltransferases. Nature of the test: Selectivity panel, radioactive methyltransferase assays. The note with it: 10 μM compound, duplicate. The test is classed as biochemical. The gist of the method: as §1
Test [3] concerns the target T2, GLP. Nature of the test: Western blot of GLP protein levels in cancer cells. The test is classed as cell-based. The gist of the method: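 Cells (22Rv1, K562, H1299) were treated for 24 h at the indicated concentrations; 22Rv1 time courses were run at 3 μM. Cells were lysed in RIPA with protease inhibitors, and 10–30 μg of protein was resolved by SDS-PAGE and transferred to PVDF. Blots were probed overnight at 4 °C, with vinculin/β-actin as loading controls. Band intensity was normalised to DMSO, with n = 2 independent experiments (mean ± SD).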
A general note: Immunoblotting shows a protein as a band on a membrane.

The next test has as its target EZH2 (Homo sapiens, UniProt Q15910). As to the kind of experiment: Radioactive methyltransferase assay, EZH2. The note with it: 10 μM compound. The test is classed as biochemical.

Chain of EZH2 (Q15910 whole entry): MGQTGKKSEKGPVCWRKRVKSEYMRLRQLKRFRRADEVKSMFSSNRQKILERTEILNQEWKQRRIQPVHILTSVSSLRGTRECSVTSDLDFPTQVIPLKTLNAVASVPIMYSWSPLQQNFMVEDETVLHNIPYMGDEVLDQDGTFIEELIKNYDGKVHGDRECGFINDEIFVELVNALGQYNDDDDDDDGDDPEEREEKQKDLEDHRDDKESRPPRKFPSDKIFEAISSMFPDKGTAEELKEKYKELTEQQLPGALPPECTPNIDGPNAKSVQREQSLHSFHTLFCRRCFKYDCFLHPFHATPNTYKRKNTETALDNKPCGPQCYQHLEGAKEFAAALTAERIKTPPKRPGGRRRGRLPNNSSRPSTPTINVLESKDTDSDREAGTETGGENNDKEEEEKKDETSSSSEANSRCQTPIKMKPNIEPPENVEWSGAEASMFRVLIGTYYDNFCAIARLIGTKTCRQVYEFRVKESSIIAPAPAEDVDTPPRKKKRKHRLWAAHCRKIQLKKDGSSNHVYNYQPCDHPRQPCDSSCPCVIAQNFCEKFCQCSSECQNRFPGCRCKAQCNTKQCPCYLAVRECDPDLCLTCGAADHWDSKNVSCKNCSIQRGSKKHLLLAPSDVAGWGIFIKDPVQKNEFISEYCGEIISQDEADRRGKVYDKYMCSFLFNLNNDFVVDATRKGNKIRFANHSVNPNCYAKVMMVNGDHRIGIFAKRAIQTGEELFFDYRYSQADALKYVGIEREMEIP
Chain of EZH2 (O75530 whole entry partner): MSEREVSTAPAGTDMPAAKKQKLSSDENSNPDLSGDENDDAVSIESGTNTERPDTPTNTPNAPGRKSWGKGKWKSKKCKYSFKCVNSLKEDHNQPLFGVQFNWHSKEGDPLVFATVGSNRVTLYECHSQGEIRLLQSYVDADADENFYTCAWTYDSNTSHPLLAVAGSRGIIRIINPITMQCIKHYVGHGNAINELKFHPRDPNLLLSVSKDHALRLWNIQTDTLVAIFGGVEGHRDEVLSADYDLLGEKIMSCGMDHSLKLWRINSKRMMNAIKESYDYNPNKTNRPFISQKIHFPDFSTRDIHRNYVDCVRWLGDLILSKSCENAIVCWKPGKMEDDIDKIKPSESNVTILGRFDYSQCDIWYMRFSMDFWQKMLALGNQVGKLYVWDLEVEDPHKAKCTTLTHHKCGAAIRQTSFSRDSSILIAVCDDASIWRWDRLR
Chain of EZH2 (Q15022 whole entry partner): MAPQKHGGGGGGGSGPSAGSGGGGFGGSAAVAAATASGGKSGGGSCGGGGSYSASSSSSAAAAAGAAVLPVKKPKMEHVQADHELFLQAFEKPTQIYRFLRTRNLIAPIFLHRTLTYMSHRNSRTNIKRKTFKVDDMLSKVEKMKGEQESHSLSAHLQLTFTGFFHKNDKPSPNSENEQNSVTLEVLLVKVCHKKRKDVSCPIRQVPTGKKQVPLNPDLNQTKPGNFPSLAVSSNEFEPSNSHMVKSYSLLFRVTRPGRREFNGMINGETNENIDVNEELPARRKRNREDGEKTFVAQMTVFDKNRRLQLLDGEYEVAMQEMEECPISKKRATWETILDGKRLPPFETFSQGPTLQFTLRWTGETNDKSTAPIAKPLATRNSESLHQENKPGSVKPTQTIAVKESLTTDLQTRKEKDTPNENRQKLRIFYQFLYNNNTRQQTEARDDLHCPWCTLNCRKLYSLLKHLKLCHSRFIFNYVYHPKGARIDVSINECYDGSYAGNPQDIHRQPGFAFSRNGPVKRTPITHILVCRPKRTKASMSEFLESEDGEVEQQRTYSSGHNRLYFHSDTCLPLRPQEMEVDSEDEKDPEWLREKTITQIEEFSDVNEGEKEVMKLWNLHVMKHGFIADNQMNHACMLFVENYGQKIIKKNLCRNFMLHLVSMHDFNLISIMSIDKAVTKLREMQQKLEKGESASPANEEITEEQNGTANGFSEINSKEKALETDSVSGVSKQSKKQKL
Chain of EZH2 (Q09028 whole entry partner): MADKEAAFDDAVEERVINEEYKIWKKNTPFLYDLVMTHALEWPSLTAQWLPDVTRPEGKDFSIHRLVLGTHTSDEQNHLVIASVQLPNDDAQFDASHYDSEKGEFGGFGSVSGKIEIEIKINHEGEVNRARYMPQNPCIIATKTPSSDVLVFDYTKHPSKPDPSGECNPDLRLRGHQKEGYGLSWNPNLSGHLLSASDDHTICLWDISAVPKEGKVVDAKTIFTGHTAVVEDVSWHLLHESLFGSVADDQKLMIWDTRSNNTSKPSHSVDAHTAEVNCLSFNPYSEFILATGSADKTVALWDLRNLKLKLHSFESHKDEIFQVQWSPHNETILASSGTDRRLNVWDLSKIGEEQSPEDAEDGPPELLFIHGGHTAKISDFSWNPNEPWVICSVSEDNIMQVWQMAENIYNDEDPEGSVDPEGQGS
Chain of EZH2 (Q6ZN18 whole entry partner): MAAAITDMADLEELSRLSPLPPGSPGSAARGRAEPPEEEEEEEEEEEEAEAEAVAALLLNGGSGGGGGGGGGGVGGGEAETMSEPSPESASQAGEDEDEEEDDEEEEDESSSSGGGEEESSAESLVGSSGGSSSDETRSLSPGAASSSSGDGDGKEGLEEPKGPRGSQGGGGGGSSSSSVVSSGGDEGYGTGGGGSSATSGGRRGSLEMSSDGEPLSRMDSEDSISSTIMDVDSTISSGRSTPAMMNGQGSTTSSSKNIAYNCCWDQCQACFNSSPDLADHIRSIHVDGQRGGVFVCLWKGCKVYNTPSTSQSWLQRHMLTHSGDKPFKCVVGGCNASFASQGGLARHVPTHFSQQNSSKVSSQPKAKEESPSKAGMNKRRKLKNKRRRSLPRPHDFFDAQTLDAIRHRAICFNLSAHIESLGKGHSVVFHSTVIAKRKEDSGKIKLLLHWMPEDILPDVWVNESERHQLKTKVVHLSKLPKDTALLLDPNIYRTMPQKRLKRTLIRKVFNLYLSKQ

`COc1cc2c(NC3CCN(CCCC(=O)NCCCCCCCCCCCC(=O)N[C@H](C(=O)N4C[C@H](O)C[C@H]4C(=O)NCc4ccc(-c5scnc5C)cc4)C(C)(C)C)CC3)nc(N3CCC(F)(F)CC3)nc2cc1OCCCN1CCCC1` [Compound 10, (2S,4R)-1-((S)-2-(12-(4-(4-((2-(4,4-difluoropiperidin-1-yl)-6-methoxy-7-(3-(pyrrolidin-1-yl)propoxy)quinazolin-4-yl)amino)piperidin-1-yl)butanamido)dodecanamido)-3,3-dimethylbutanoyl)-4-hydroxy-N-(4-(4-methylthiazol-5-yl)benzyl)pyrrolidine-2-carboxamide]: on SET7/9, the “inhibition of SET7/9” value is recorded as “moderately inhibited”. The “mRNA levels of G9a” value with G9a mRNA is “did not significantly alter”. The “inhibition of GLP enzymatic activity” value on GLP [1] is given as “similarly inhibited”. The “inhibition of panel methyltransferases” value in test [2] is given as at most 50%. The “GLP degradation, in words” value on GLP [3] (22Rv1 cells, 1 μM, 24 h, WB (Figure 3A)) is given as “potently induced degradation”. Moreover, at GLP [3] (22Rv1 cells, 3 μM), the “duration of GLP degradation effect” value is on record as “up to 48 h”, the “time at which GLP degradation was first observed” value worked out at 4 h and the “time to complete GLP degradation” value was “around 24 h”. On GLP [3] (H1299 cells, 3 μM, 24 h, WB), the “GLP degradation, in words” value is “degraded”. Also, on GLP [3] (K562 cells, 3 μM, 24 h, WB), the “GLP degradation, in words” value is “induced G9a and GLP degradation”. Further, on GLP [3] (read-out: half-maximal degradation concentration (DC50) for GLP, 22Rv1 cells, 24 h, WB), the DC50 turned out to be 0.26 ± 0.053 µM. In addition, the “inhibition of EZH2” value at EZH2 is on record as “moderately inhibited”.

The values above are taken from paper PMC10925177 (bioRxiv, 2024).
